Test results: ChEMBL document CHEMBL4689842, “EUbOPEN Chemogenomics Library wave 1” (2021)

Experiments:
[1] = system: U2OS; assay: Multiplex assay against U2OS; assay type: toxicity, cell-based; conditions: human
Outline: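 Live cells were stained at seeding with Hoechst33342, BioTracker Green Microtubule Cytoskeleton Dye, MitoTracker Red and Annexin V Alexa Fluor 680, then imaged on a CQ1 microscope at 37°C and 5% CO2 after compound addition. CellPathfinder machine-learning gating split cells into Hoechst high-intensity objects or normal cells. Normal cells were split into healthy, pyknosed or fragmented nuclei, and pyknosed cells into mitotic or apoptotic. Tubulin, mitochondrial-mass and membrane-permeability phenotypes are per cents of healthy-nucleus cells.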

[2] = system: HEK-293T; assay: Incucyte cell viability with HEK293T; assay type: toxicity, cell-based; conditions: human, 10 µM, compound concentration 10 uM; also: filed as whole numbers so only -1 and 0 and 1 occur
[3] = 12 h, 1 µM, compound concentration 1 uM, replicate 1
[4] = 12 h, 1 µM, compound concentration 1 uM, replicate 2
[5] = 12 h, 10 µM, compound concentration 10 uM, replicate 1
[6] = 12 h, 10 µM, compound concentration 10 uM, replicate 2
[7] = 24 h, 1 µM, compound concentration 1 uM, replicate 1
[8] = 24 h, 1 µM, compound concentration 1 uM, replicate 2
[9] = 24 h, 10 µM, compound concentration 10 uM, replicate 1
[10] = 24 h, 10 µM, compound concentration 10 uM, replicate 2
[11] = 48 h, 1 µM, compound concentration 1 uM, replicate 1
[12] = 48 h, 1 µM, compound concentration 1 uM, replicate 2
[13] = 48 h, 10 µM, compound concentration 10 uM, replicate 1
[14] = 48 h, 10 µM, compound concentration 10 uM, replicate 2

Oc1cccc(-c2nc(N3CCOCC3)c3oc4ncccc4c3n2)c1 [PI-103]
Population Apoptotic (%) [1, 3]: 73%
Population Fragmented Nuclei (%) [1, 3]: 20%
Population Healthy Nuclei (%) [1, 3]: 67%
Population Hoechst High Intensity Objects (%) [1, 3]: 11%
Population Membrane Permeable-Phenotype (%) [1, 3]: 8%
Population Mitochondria Different-Phenotype (%) [1, 3]: 7%
Population Mitotic Cells (%) [1, 3]: 26%
Population Normal (%) [1, 3]: 88%
Population Pyknosed Nuclei (%) [1, 3]: 12%
Population Tubulin-Different-Phenotype (%) [1, 3]: 14%
Total Cell Count [1, 3]: 224
Population Apoptotic (%) [1, 4]: 47%
Population Fragmented Nuclei (%) [1, 4]: 10%
Population Healthy Nuclei (%) [1, 4]: 63%
Population Hoechst High Intensity Objects (%) [1, 4]: 5%
Population Membrane Permeable-Phenotype (%) [1, 4]: 2%
Population Mitotic Cells (%) [1, 4]: 52%
Population Normal (%) [1, 4]: 94%
Population Pyknosed Nuclei (%) [1, 4]: 26%
Population Tubulin-Different-Phenotype (%) [1, 4]: 0%
Total Cell Count [1, 4]: 73
Population Apoptotic (%) [1, 5]: 42%
Population Fragmented Nuclei (%) [1, 5]: 20%
Population Healthy Nuclei (%) [1, 5]: 47%
Population Hoechst High Intensity Objects (%) [1, 5]: 6%
Population Membrane Permeable-Phenotype (%) [1, 5]: 35%
Population Mitochondria Different-Phenotype (%) [1, 5]: 63%
Population Mitotic Cells (%) [1, 5]: 57%
Population Normal (%) [1, 5]: 93%
Population Pyknosed Nuclei (%) [1, 5]: 31%
Population Tubulin-Different-Phenotype (%) [1, 5]: 80%
Total Cell Count [1, 5]: 168
Population Apoptotic (%) [1, 6]: 36%
Population Fragmented Nuclei (%) [1, 6]: 18%
Population Healthy Nuclei (%) [1, 6]: 39%
Population Hoechst High Intensity Objects (%) [1, 6]: 5%
Population Membrane Permeable-Phenotype (%) [1, 6]: 33%
Population Mitochondria Different-Phenotype (%) [1, 6]: 59%
Population Mitotic Cells (%) [1, 6]: 63%
Population Normal (%) [1, 6]: 94%
Population Pyknosed Nuclei (%) [1, 6]: 41%
Population Tubulin-Different-Phenotype (%) [1, 6]: 83%
Total Cell Count [1, 6]: 69
Population Apoptotic (%) [1, 7]: 56%
Population Fragmented Nuclei (%) [1, 7]: 21%
Population Healthy Nuclei (%) [1, 7]: 61%
Population Hoechst High Intensity Objects (%) [1, 7]: 8%
Population Membrane Permeable-Phenotype (%) [1, 7]: 7%
Population Mitochondria Different-Phenotype (%) [1, 7]: 4%
Population Mitotic Cells (%) [1, 7]: 43%
Population Normal (%) [1, 7]: 91%
Population Pyknosed Nuclei (%) [1, 7]: 16%
Population Tubulin-Different-Phenotype (%) [1, 7]: 11%
Total Cell Count [1, 7]: 224
Population Apoptotic (%) [1, 8]: 75%
Population Fragmented Nuclei (%) [1, 8]: 14%
Population Healthy Nuclei (%) [1, 8]: 69%
Population Hoechst High Intensity Objects (%) [1, 8]: 6%
Population Membrane Permeable-Phenotype (%) [1, 8]: 3%
Population Mitochondria Different-Phenotype (%) [1, 8]: 3%
Population Mitotic Cells (%) [1, 8]: 25%
Population Normal (%) [1, 8]: 93%
Population Tubulin-Different-Phenotype (%) [1, 8]: 1%
Total Cell Count [1, 8]: 73
Population Apoptotic (%) [1, 9]: 54%
Population Fragmented Nuclei (%) [1, 9]: 25%
Population Healthy Nuclei (%) [1, 9]: 40%
Population Hoechst High Intensity Objects (%) [1, 9]: 10%
Population Membrane Permeable-Phenotype (%) [1, 9]: 20%
Population Mitochondria Different-Phenotype (%) [1, 9]: 62%
Population Mitotic Cells (%) [1, 9]: 45%
Population Normal (%) [1, 9]: 89%
Population Pyknosed Nuclei (%) [1, 9]: 34%
Population Tubulin-Different-Phenotype (%) [1, 9]: 74%
Total Cell Count [1, 9]: 196
Population Apoptotic (%) [1, 10]: 50%
Population Fragmented Nuclei (%) [1, 10]: 28%
Population Healthy Nuclei (%) [1, 10]: 24%
Population Hoechst High Intensity Objects (%) [1, 10]: 4%
Population Membrane Permeable-Phenotype (%) [1, 10]: 44%
Population Mitochondria Different-Phenotype (%) [1, 10]: 75%
Population Mitotic Cells (%) [1, 10]: 49%
Population Normal (%) [1, 10]: 95%
Population Pyknosed Nuclei (%) [1, 10]: 47%
Population Tubulin-Different-Phenotype (%) [1, 10]: 89%
Total Cell Count [1, 10]: 80
Population Apoptotic (%) [1, 11]: 70%
Population Fragmented Nuclei (%) [1, 11]: 18%
Population Healthy Nuclei (%) [1, 11]: 64%
Population Hoechst High Intensity Objects (%) [1, 11]: 7%
Population Membrane Permeable-Phenotype (%) [1, 11]: 7%
Population Mitochondria Different-Phenotype (%) [1, 11]: 6%
Population Mitotic Cells (%) [1, 11]: 29%
Population Normal (%) [1, 11]: 92%
Population Pyknosed Nuclei (%) [1, 11]: 17%
Population Tubulin-Different-Phenotype (%) [1, 11]: 16%
Total Cell Count [1, 11]: 222
Population Apoptotic (%) [1, 12]: 63%
Population Fragmented Nuclei (%) [1, 12]: 10%
Population Healthy Nuclei (%) [1, 12]: 75%
Population Hoechst High Intensity Objects (%) [1, 12]: 4%
Population Membrane Permeable-Phenotype (%) [1, 12]: 8%
Population Mitochondria Different-Phenotype (%) [1, 12]: 4%
Population Mitotic Cells (%) [1, 12]: 36%
Population Normal (%) [1, 12]: 95%
Population Pyknosed Nuclei (%) [1, 12]: 13%
Population Tubulin-Different-Phenotype (%) [1, 12]: 8%
Total Cell Count [1, 12]: 72
Population Apoptotic (%) [1, 13]: 70%
Population Fragmented Nuclei (%) [1, 13]: 35%
Population Healthy Nuclei (%) [1, 13]: 26%
Population Hoechst High Intensity Objects (%) [1, 13]: 15%
Population Membrane Permeable-Phenotype (%) [1, 13]: 37%
Population Mitochondria Different-Phenotype (%) [1, 13]: 48%
Population Mitotic Cells (%) [1, 13]: 29%
Population Normal (%) [1, 13]: 84%
Population Pyknosed Nuclei (%) [1, 13]: 38%
Population Tubulin-Different-Phenotype (%) [1, 13]: 56%
Total Cell Count [1, 13]: 215
Population Apoptotic (%) [1, 14]: 68%
Population Fragmented Nuclei (%) [1, 14]: 26%
Population Hoechst High Intensity Objects (%) [1, 14]: 12%
Population Membrane Permeable-Phenotype (%) [1, 14]: 85%
Population Mitochondria Different-Phenotype (%) [1, 14]: 77%
Population Mitotic Cells (%) [1, 14]: 31%
Population Normal (%) [1, 14]: 87%
Population Pyknosed Nuclei (%) [1, 14]: 47%
Population Tubulin-Different-Phenotype (%) [1, 14]: 88%
Total Cell Count [1, 14]: 86
Growth Rate ([2]; 6 h, replicate number 1, timepoint 6 hours): 0
Growth Rate ([2]; 12 h, replicate number 1, timepoint 12 hours): 0
Growth Rate ([2]; 18 h, replicate number 1, timepoint 18 hours): 0
Growth Rate ([2]; 24 h, replicate number 1, timepoint 24 hours): 0
